The source of these data is ChEMBL document CHEMBL1140136, “Structural modifications of N-(1,2,3,4-tetrahydronaphthalen-1-yl)-4-aryl-1-piperazinehexanamides: influence on lipophilicity and 5-HT7 receptor activity. Part III” (J Med Chem, 2008).

Series [1] can be described thus: Plasma concentration in CD1 albino mouse at 10 mg/kg, ip after 1 hr. It counts as ADME, organism-based. Details: dose 10 mg/kg, route intraperitoneal. The gist of the method:
(§1)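 Male CD1 mice (25-30 g) received 10 mg/kg ip, with 3 mice per time point. Heparinized trunk blood gave plasma; brain was homogenized in water (1 g/10 mL). Samples were extracted with hexane/isoamyl alcohol and assayed by RP-HPLC-UV at 230 nm with an internal standard. Quantification limits were 0.1 µg/mL plasma and 0.1 µg/g brain. Cmax and its time were read from the data.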

Series [2] is described as follows: Cmax in CD1 albino mouse brain at 10 mg/kg, ip after 30 mins. It counts as ADME, organism-based. Details: dose 10 mg/kg, route intraperitoneal. The gist of the method:
as §1

Series [3] can be described thus: Elimination half life in CD1 albino mouse brain at 10 mg/kg, ip. Conditions: read-out: beta t1/2. Details: dose 10 mg/kg, route intraperitoneal. It counts as ADME, organism-based. In a few lines: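 Male CD1 albino mice (25-30 g), 10 mg/kg i.p., 3 mice per time point. Brains were removed, blotted, frozen, homogenized in water (1 g/10 mL) and extracted twice with hexane/isoamyl alcohol. Parent and 1-arylpiperazine metabolite were measured by RP-HPLC-UV at 230 nm. LLOQ about 0.1 µg/g; no residual-blood correction. Cmax read directly, AUC by linear trapezoidal rule, t1/2 by noncompartmental analysis.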

Series [4] is described as follows: Cmax in CD1 albino mouse plasma at 10 mg/kg, ip after 15 mins.

`CSc1ccccc1N1CCN(CCCCCC(=O)NC2CCCc3ccccc32)CC1` (centres undefined) came in with a concentration at 1 h in series [1] of less than 100 ng/mL. The Cmax in series [2] was 580 ng/g; in series [4], 310 ng/mL. Besides, the half-life in series [3] was determined as 20 min.

Broadly, the Cmax is the peak of the concentration-time curve.
